# Hits are enriched below; roughly 1.9% of the tested compounds scored in any of these assays.
# MBD2 inh: inhibitors of MBD2 binding to methylated DNA, primary screen, biochemical, TR-FRET, DNA-binding domain, human. Methyl-CpG-binding domain protein 2 (Homo sapiens), Q9UBB5. MBD2 binding to methylated oligonucleotide. inhibition, % at 4.4 µM. 370,000 tested, 0.31% active. AID 686964, 2013; in the data active = inhibition above about 13%
# Target sequence (Q9UBB5 whole entry, looked up, the tested form may be a part): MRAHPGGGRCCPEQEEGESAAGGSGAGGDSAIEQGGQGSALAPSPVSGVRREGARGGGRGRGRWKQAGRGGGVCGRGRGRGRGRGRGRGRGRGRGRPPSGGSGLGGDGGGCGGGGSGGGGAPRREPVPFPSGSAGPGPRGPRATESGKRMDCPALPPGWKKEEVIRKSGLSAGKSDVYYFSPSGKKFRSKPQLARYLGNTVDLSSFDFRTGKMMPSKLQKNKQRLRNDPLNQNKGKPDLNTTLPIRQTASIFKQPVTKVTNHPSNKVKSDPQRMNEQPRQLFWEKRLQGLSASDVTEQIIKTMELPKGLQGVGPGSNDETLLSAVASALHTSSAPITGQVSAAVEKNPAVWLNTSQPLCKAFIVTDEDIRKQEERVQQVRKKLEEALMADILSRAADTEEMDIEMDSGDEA
# LEDGF integ inh: blockers of LEDGF/p75-dependent integrase strand transfer – biochemical, TR-FRET, high throughput, primary screen; inhibition, % at 3.7 µM; 370,000 tested, 0.64% active; AID 743269, 2014; TR-FRET IN-LEDGF/p75 DNA integration, Eu/Cy5;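 active = inhibition above the screen-wide mean plus 3 SD, cut at about 13% in these data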;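 also: signal is the Cy5 over europium emission ratio at 671 and 618 nm; 0% = plate median of compound wells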
# TDP2 absorb: human TDP2 enzyme inhibitors, primary screen, biochemical, epi absorbance, recombinant enzyme | Tyrosyl-DNA phosphodiesterase 2 (Homo sapiens), O95551 | T5PNP hydrolysis, p-nitrophenol absorbance 415 nm | inhibition, % at 12.8 µM | 370,000 tested, 0.34% active;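 active = inhibition above the mean of all tested compounds plus 3 SD, set per campaign, cut at about 25% in these data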;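 also: 0% = DMSO with enzyme and 100% = buffer with substrate but no TDP2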
#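 Evaluation: % inhibition relative to enzyme-containing and enzyme-free wells. Material: recombinant human TDP2. Benchmarks: enzyme-free and DMSO wells. Timing: enzyme reaction with compound for 2 h at 37 °C. Compound dosing: 12.8 µM only. Measured by: p-Nitrophenol epi absorbance. Reagent: T5PNP substrate at 5 mM, a TopII-DNA adduct mimic. Replication: single well per compound.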
# Rin1-Abl PPI inh: inhibitors of Rin1-Abl protein binding, primary screen, biochemical, TR-FRET; AID 588664, 2011; 360,000 tested, 0.4% active; inhibition, % at 7.35 µM; in the data active = inhibition above about 5%, passing the limit was not always enough
# UHRF1 MBD2 ctr: UHRF1 methylated DNA binding inhibitors, primary screen, counter-screen for MBD2 inhibitor project, biochemical, TR-FRET, human UHRF1, single concentration. inhibition, % at 4.4 µM. 370,000 tested, 0.75% active. UHRF1 binding to methylated oligo. E3 ubiquitin-protein ligase UHRF1 (Homo sapiens), Q96T88; in the data active = inhibition above about 21%;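 also: UHRF1 SRA domain binding a hemimethylated CpG hairpin DNA probe; 0% = median of test compound wells and 100% = reference inhibitor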
# Rin1-Abl confirm: Rin1-Abl binding inhibitor retest, confirmation, biochemical, TR-FRET. purified proteins. 1,300 tested, 49% active. inhibition, % at 7.35 µM. shares compounds with Rin1-Abl PPI inh
# GFP quencher: GFP fluorescence inhibitors and quenchers, artefact control for Rin1-Abl interaction inhibitor project, biochemical; shares compounds with Rin1-Abl PPI inh; inhibitors/quenchers counterscreen; inhibition, % at 6.75 µM; 1,300 tested, 8.5% active;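 also: ABL1-eGFP fusion protein alone without its partner RIN1-SBP; 0% = protein with vehicle and 100% = wells lacking protein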
# GFP quench dose: GFP fluorescence inhibitors and quenchers, dose response, artefact control for Rin1-Abl interaction inhibitor project, biochemical | IC50, µM | shares compounds with Rin1-Abl PPI inh | AID 602182, 2012 | GFP fluorescence interference/quenching counterscreen | 230 tested, under 10 active; call rule not given here;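 also: ABL1-eGFP fusion protein alone without its RIN1 binding partner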
# * hit, by the source's call; nt = no result shown. Rule as the data show it, unless noted: active = inhibition above about 6.5%; inactive = the rest.
SMILES,MBD2 inh,LEDGF integ inh,TDP2 absorb,Rin1-Abl PPI inh,UHRF1 MBD2 ctr,Rin1-Abl confirm,GFP quencher,others
COc1ccc(CNC(=O)CC[C@H]2O[C@@H](n3cc(C)c(=O)[nH]c3=O)C[C@@H]2O)cc1,1,-2,0,5,2,nt,nt,
O=C(Cc1ccc(NC(=O)C2CCN(C(=O)C3CC3)CC2)cc1)Nc1ccc(C(=O)N2CCOCC2)cc1,0,-4,-1,8.9*,-3,9.7*,-2,
CCC[C@H]1[C@@H](OC(=O)NCc2ccc(C)cc2)CC[C@@]23CCCN2C(=O)CCC[C@@H]13,3,-2,-6,nt,0,nt,nt,
O=C(Cc1ccc2c(c1)OCO2)N1CCC(n2nc(-c3ccccc3)oc2=O)CC1,-1,3,3,nt,-1,nt,nt,
O=C(CN(C(=O)OCC1c2ccccc2-c2ccccc21)[C@@H](Cc1ccccc1)C(=O)O)OCc1ccc(C(=O)NCc2ccccc2)cc1,0,-1,-10,nt,-3,nt,nt,
O=C(CCN1C(=O)/C(=C\c2ccco2)SC1=S)Nc1ccc(C(=O)O)c(O)c1,9,70*,2,10*,62*,0,7.3*,
CC(C)(C)N1Cc2nnn(Cc3ccccc3)c2-c2cc(N3CCCC3)ccc2S1(=O)=O,-5,3,-1,nt,1,nt,nt,
CCC[C@H]1[C@@H](NCC2CCCCC2)CC[C@@]23CCCN2C(=O)CCC[C@@H]13,-2,0,-8,nt,-1,nt,nt,
CCOC(=O)c1cccc(-c2cc(C(=O)OC)c3n(c2=O)CCC3)c1,-3,1,5,nt,4,nt,nt,
NC(=O)c1cc(-c2ccccc2)nc(Oc2ccccc2)n1,-5,4,-1,10*,2,2,1,
COc1ccc(CC(=O)NNC(=S)NC(=O)c2cccnc2)cc1,3,2,-4,6.8*,3,0,2,
COc1ccc(C2c3c(nc[nH]c3=O)Oc3nc[nH]c(=O)c32)cc1,nt,nt,nt,50*,nt,64*,-2,GFP quench dose=>68
CC1CCCN(C(=O)C2CCN(S(=O)(=O)c3ccc4c(c3)CC(C)N4C(=O)C3CC3)CC2)C1 (configuration not stated),3,0,2,15*,0,0,-3,
COc1ccc(/C=C2\CCc3ccccc3C2=O)cc1O,7,-1,3,0,3,nt,nt,
C=C(C)Cc1c(C)nc(-c2ccccc2)[nH]c1=O,1,1,2,-3,0,nt,nt,
O=C(Nc1ccccc1N1CCN(C(=O)c2ccc(Cl)cc2)CC1)c1cccnc1,2,1,0,17*,-5,23*,1,GFP quench dose=>68
Cc1ccc(C2N(c3cccc(Cl)c3)C(=O)N3CCCN23)cc1 (configuration not stated),1,-4,-1,29*,1,30*,-1,GFP quench dose=>68
COc1ccc(Br)cc1C(=O)Nc1ccccc1N1CCCC1,2,5,-1,6.6*,4,-2,1,
Cc1ccccc1OCC(O)Cn1c2ccccc2c2ccccc21 (configuration not stated),-3,2,-2,2,0,nt,nt,
CC(C)(C)c1nnc(NS(C)(=O)=O)s1,1,7,-6,9.9*,4,1,1,
CC(=O)Nc1ccc(-c2nc3ccccc3c(=O)o2)cc1,-3,-1,-1,1,-1,nt,nt,
NS(=O)(=O)c1ccc(N=Nc2ccc(O)c3ncccc23)cc1,-11,-16,-19,11*,-19,4,13*,
COc1ccc(CC(=O)Oc2ccc(C)cc2Br)cc1OC,2,14*,-12,41*,1,51*,-2,GFP quench dose=>68
Cc1ccc(S(=O)(=O)N(C)CC(=O)Nc2ccc(C)cn2)cc1,7,-3,0,-1,1,nt,nt,
COc1cc(C(=O)Nc2ccc(O)cc2C(=O)O)ccc1OC(C)=O,2,1,6,71*,-2,72*,0,GFP quench dose=>68
SMILES,MBD2 inh,LEDGF integ inh,TDP2 absorb,Rin1-Abl PPI inh,UHRF1 MBD2 ctr,Rin1-Abl confirm,GFP quencher,others
O=C1CC=Nc2ccc([N+](=O)[O-])cc21,3,0,4,15*,-1,-2,-1,
COC(=O)/C(C(C)=O)=C(\C=C\N(C)C)N(C)C,-1,0,-5,2,-2,nt,nt,
CCCCN(C)C(=O)c1cn(C(C)c2ccccc2)nn1 (configuration not stated),2,-4,6,nt,4,nt,nt,
CCOC(=O)CC[C@H]1CC[C@]2(CCCN(S(C)(=O)=O)C2)O1,-1,6,5,nt,-2,nt,nt,
NC(=S)NN=Cc1cc(-c2cccc(N)c2)ccn1,-3,-3,2,11*,-6,14*,5,
O=C(NC1CCCc2ccccc21)C1CCCN(S(=O)(=O)c2cnc[nH]2)C1 (configuration not stated),1,4,-7,7.3*,0,0,-2,
O=C(O)c1ccc(N=Nc2c(O)[nH]c3ccc(Br)cc23)cc1,0,7,-1,0,2,nt,nt,
COc1ccc(CNC(=O)c2cc(-c3ccccc3)c(N3CCOCC3)s2)cc1OC,-1,3,1,nt,1,nt,nt,
O=C(NCCCc1ccccc1)OC1CC2CC1[C@H]1CCCCN1[C@H]2Cc1ccccc1 (some centres not stated),-2,2,2,nt,2,nt,nt,
O=C(NNC(=O)C1CCN(S(=O)(=O)c2ccc(Cl)cc2)CC1)c1ccccc1,-1,2,13,0,0,nt,nt,
Cc1ccc(C2/C(=C(\O)c3ccc4c(c3)OCCO4)C(=O)C(=O)N2CC2CCCO2)cc1 (configuration not stated),2,1,2,8.5*,-5,-5,0,
Cc1ccc(-c2nn3c(-c4ccco4)nnc3c3ccccc23)cc1S(=O)(=O)NCC1CCCO1 (configuration not stated),6,0,-5,11*,0,27*,1,GFP quench dose=>68

# Bioassay records: PubChem BioAssay, The Scripps Research Institute Molecular Screening Center
